Converted amounts (≈) assume the structure as drawn. The source made the active and inactive calls. The calls are words filed in the database; no cut-off is given here.
How the values were obtained:
Staphylococcus [1] = assay: Antibacterial activity against Staphylococcus MLS-16 MTCC 2940 after 24 hrs by agar dilution method; type: functional; conditions: MLS-16 MTCC 2940, 24 h
Micrococcus luteus [2] = assay: Antibacterial activity against Micrococcus luteus MTCC 2470 at 80 ug/ml after 24 hrs by agar dilution method; type: functional, organism-based
Bacillus subtilis [3] = assay: Antibacterial activity against Bacillus subtilis MTCC 121 after 24 hrs by agar dilution method; type: functional; conditions: MTCC 121, 24 h
Escherichia coli = assay: Antibacterial activity against Escherichia coli MTCC 739 at 80 ug/ml after 24 hrs by agar dilution method; type: functional, organism-based
Candida albicans [4] = assay: Antifungal activity against Candida albicans MTCC 3017 after 48 hrs by agar dilution method; type: functional; conditions: MTCC 3017, 48 h
In short: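 Same disk/dilution format as the antibacterial assay, on potato dextrose agar (39 g/L). Compounds were from DMSO stock, loaded at 1 to 80 per disk, in triplicate. Plates were incubated at 28 ± 2 °C for 48 h. MIC was the lowest amount that arrested growth. Equivalent DMSO served as solvent control.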

Pseudomonas aeruginosa [5] = assay: Antibacterial activity against Pseudomonas aeruginosa MTCC 2453 after 24 hrs by agar dilution method; type: functional; conditions: MTCC 2453, 24 h
Raoultella planticola = assay: Antibacterial activity against Klebsiella planticola MTCC 530 at 80 ug/ml after 24 hrs by agar dilution method; type: functional, organism-based
Staphylococcus aureus [6] = assay: Antibacterial activity against Staphylococcus aureus MTCC 96 after 24 hrs by agar dilution method; type: functional; conditions: MTCC 96, 24 h
Bacillus subtilis [7] = assay: Antibacterial activity against Bacillus subtilis MTCC 121 at 20 ug/ml after 24 hrs by disk diffusion method; type: functional; conditions: MTCC 121, 24 h, read-out: IZ
Pseudomonas aeruginosa [8] = assay: Antibacterial activity against Pseudomonas aeruginosa MTCC 2453 at 20 ug/ml after 24 hrs by disk diffusion method; type: functional; conditions: MTCC 2453, 24 h, read-out: IZ
Staphylococcus [9] = assay: Antibacterial activity against Staphylococcus MLS-16 MTCC 2940 at 20 ug/ml after 24 hrs by disk diffusion method; type: functional; conditions: MLS-16 MTCC 2940, 24 h, read-out: IZ
Micrococcus luteus [10] = assay: Antibacterial activity against Micrococcus luteus MTCC 2470 after 24 hrs by agar dilution method; type: functional; conditions: MTCC 2470, 24 h
Micrococcus luteus [11] = assay: Antibacterial activity against Micrococcus luteus MTCC 2470 at 20 ug/ml after 24 hrs by disk diffusion method; type: functional; conditions: MTCC 2470, 24 h, read-out: IZ
Staphylococcus aureus [12] = assay: Antibacterial activity against Staphylococcus aureus MTCC 96 at 20 ug/ml after 24 hrs by disk diffusion method; type: functional; conditions: MTCC 96, 24 h, read-out: IZ
[13] = test system: Mycobacterium tuberculosis; assay: Antibacterial activity against Mycobacterium tuberculosis H37Rv at 32 ug/ml […] by agar dilution method; type: functional, organism-based
Pseudomonas aeruginosa [14] = assay: Antibacterial activity against Pseudomonas aeruginosa MTCC 2453 at 80 ug/ml after 24 hrs by agar dilution method; type: functional, organism-based
Candida albicans [15] = assay: Antifungal activity against Candida albicans MTCC 3017 at 20 ug/ml after 24 hrs by disk diffusion method; type: functional; conditions: MTCC 3017, 24 h, read-out: IZ

Row | SMILES | MIC (Staphylococcus [1]) | Activity (Micrococcus luteus [2]) | MIC (Bacillus subtilis [3]) | Activity (Escherichia coli) | MIC (Candida albicans [4]) | MIC (Pseudomonas aeruginosa [5]) | Activity (Raoultella planticola) | MIC (Staphylococcus aureus [6]) | zone of inhibition at 20 µg/mL (Bacillus subtilis [7]) | zone of inhibition at 20 µg/mL (Pseudomonas aeruginosa [8]) | zone of inhibition at 20 µg/mL (Staphylococcus [9]) | MIC (Micrococcus luteus [10]) | zone of inhibition at 20 µg/mL (Micrococcus luteus [11]) | zone of inhibition at 20 µg/mL (Staphylococcus aureus [12]) | Activity [13] | Activity (Pseudomonas aeruginosa [14]) | zone of inhibition at 20 µg/mL (Candida albicans [15])
1 | CC(=O)Nc1nc(C)c(S(=O)(=O)NC[C@H]2CN(c3ccc(N4CCOCC4)c(F)c3)C(=O)O2)s1 | 20 µg/mL (≈ 38.9 µM) | inactive | 8 µg/mL (≈ 15.6 µM) | inactive | 20 µg/mL (≈ 38.9 µM) | 8 µg/mL (≈ 15.6 µM) | inactive | 20 µg/mL (≈ 38.9 µM) |  |  |  |  |  |  |  |  | 
2 | CC(=O)NC[C@H]1CN(c2ccc(N3CCOCC3)c(F)c2)C(=O)O1 [LINEZOLID] | 1.5 µg/mL (≈ 4.45 µM) |  | 1.5 µg/mL (≈ 4.45 µM) |  |  |  |  | 1.5 µg/mL (≈ 4.45 µM) | 10 mm | 12 mm | 18 mm | 1 µg/mL (≈ 2.96 µM) | 20 mm | 28 mm |  |  | 
3 | O=C1O[C@@H](CNS(=O)(=O)c2cc(Cl)cc(Cl)c2)CN1c1ccc(N2CCOCC2)c(F)c1 | 8 µg/mL (≈ 15.9 µM) | inactive | 8 µg/mL (≈ 15.9 µM) | inactive | 8 µg/mL (≈ 15.9 µM) | 40 µg/mL (≈ 79.3 µM) | inactive | 8 µg/mL (≈ 15.9 µM) |  |  |  |  |  |  | inactive |  | 
4 | O=C1O[C@@H](CNS(=O)(=O)c2cccc(Cl)c2)CN1c1ccc(N2CCOCC2)c(F)c1 | 6 µg/mL (≈ 12.8 µM) |  | 6 µg/mL (≈ 12.8 µM) | inactive | 8 µg/mL (≈ 17 µM) |  | inactive | 6 µg/mL (≈ 12.8 µM) |  |  |  | 8 µg/mL (≈ 17 µM) |  |  | inactive | inactive | 
5 | O=C1O[C@@H](CNS(=O)(=O)c2cc(S(=O)(=O)c3ccccc3)cs2)CN1c1ccc(N2CCSCC2)c(F)c1 | 6 µg/mL (≈ 10 µM) | inactive | 8 µg/mL (≈ 13.4 µM) | inactive | 8 µg/mL (≈ 13.4 µM) | 8 µg/mL (≈ 13.4 µM) | inactive | 6 µg/mL (≈ 10 µM) |  |  |  |  |  |  | inactive |  | 
6 | CC(C)(C)OC(=O)N1CCN(c2ccc(N3C[C@H](CNS(=O)(=O)c4ccc(F)cc4)OC3=O)cc2F)CC1 | 10 µg/mL (≈ 18.1 µM) |  | 20 µg/mL (≈ 36.2 µM) | inactive | 10 µg/mL (≈ 18.1 µM) | 20 µg/mL (≈ 36.2 µM) | inactive | 10 µg/mL (≈ 18.1 µM) |  |  |  | 10 µg/mL (≈ 18.1 µM) |  |  | inactive |  | 
7 | O=C1O[C@@H](CNS(=O)(=O)c2ccc(F)cc2)CN1c1ccc(N2CCNCC2)c(F)c1 | 8 µg/mL (≈ 17.7 µM) |  | 10 µg/mL (≈ 22.1 µM) | inactive | 8 µg/mL (≈ 17.7 µM) | 4 µg/mL (≈ 8.84 µM) | inactive | 8 µg/mL (≈ 17.7 µM) | 20 mm | 18 mm | 17 mm | 4 µg/mL (≈ 8.84 µM) | 14 mm | 17 mm |  |  | 16 mm
8 | O=C1O[C@@H](CNS(=O)(=O)c2ccc(C(F)(F)F)cc2)CN1c1ccc(N2CCSCC2)c(F)c1 | 8 µg/mL (≈ 15.4 µM) | inactive | 10 µg/mL (≈ 19.2 µM) | inactive | 8 µg/mL (≈ 15.4 µM) | 8 µg/mL (≈ 15.4 µM) | inactive | 8 µg/mL (≈ 15.4 µM) |  |  |  |  |  |  | inactive |  | 
9 | O=C1O[C@@H](CNS(=O)(=O)c2cccc3cccnc23)CN1c1ccc(N2CCOCC2)c(F)c1 | 10 µg/mL (≈ 20.6 µM) |  | 8 µg/mL (≈ 16.4 µM) | inactive | 20 µg/mL (≈ 41.1 µM) | 6 µg/mL (≈ 12.3 µM) | inactive | 10 µg/mL (≈ 20.6 µM) |  |  |  | 8 µg/mL (≈ 16.4 µM) |  |  | inactive |  | 
10 | O=C1O[C@@H](CNS(=O)(=O)c2ccc(F)c(F)c2)CN1c1ccc(N2CCOCC2)c(F)c1 | 10 µg/mL (≈ 21.2 µM) | inactive | 10 µg/mL (≈ 21.2 µM) |  | 10 µg/mL (≈ 21.2 µM) | 10 µg/mL (≈ 21.2 µM) |  |  |  |  |  |  |  |  | inactive |  | 
11 | O=C1O[C@@H](CNS(=O)(=O)c2cccs2)CN1c1ccc(N2CCSCC2)c(F)c1 | 4 µg/mL (≈ 8.74 µM) |  | 2 µg/mL (≈ 4.37 µM) | inactive | 4 µg/mL (≈ 8.74 µM) | 4 µg/mL (≈ 8.74 µM) | inactive | 4 µg/mL (≈ 8.74 µM) |  |  |  | 6 µg/mL (≈ 13.1 µM) |  |  | inactive |  | 
12 | O=C1O[C@@H](CNS(=O)(=O)c2ccc(F)c(F)c2F)CN1c1ccc(N2CCOCC2)c(F)c1 | 6 µg/mL (≈ 12.3 µM) | inactive | 6 µg/mL (≈ 12.3 µM) | inactive | 6 µg/mL (≈ 12.3 µM) | 8 µg/mL (≈ 16.3 µM) | inactive | 6 µg/mL (≈ 12.3 µM) |  |  |  |  |  |  | inactive |  | 
